{"source": "ChEMBL document CHEMBL1141647", "about": "“Novel ofloxacin derivatives: synthesis, antimycobacterial and toxicological evaluation” (Bioorg Med Chem Lett, 2008)", "key": {"[1]": {"system": "Mycobacterium tuberculosis", "test": "Antimycobacterial activity against Mycobacterium tuberculosis H37Rv by agar dilution method", "format": "functional", "how_it_was_run": "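MIC99 was taken as the lowest concentration giving complete inhibition of bacterial growth.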"}, "[2]": {"system": "Vero", "test": "Cytotoxicity against african green monkey Vero cells after 72 hrs by MTT assay", "format": "cell-based", "details": "Chlorocebus sabaeus", "how_it_was_run": "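Vero cells exposed for 72 h; tested up to 62.5 µg/mL. Viability was read as cellular conversion of MTT to formazan, and IC50 was reported in µM.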"}, "[3]": {"system": "Mycobacterium tuberculosis", "test": "Antimycobacterial activity against Mycobacterium tuberculosis ATCC 35801 infected CD1 mouse lungs assessed as viable organisms at 25 mg/kg, ip after 35 days relative to control", "format": "functional", "details": "route intraperitoneal", "how_it_was_run": "(§1)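 CD-1 mice infected intravenously with M. tuberculosis ATCC 35801; intraperitoneal treatment started 10 days after inoculation and continued for 10 days. At 35 days postinfection, spleens and right lungs were removed aseptically and viable organisms counted (log CFU). Counts were compared with vehicle-treated controls.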"}, "[4]": {"system": "Mycolicibacterium smegmatis", "test": "Antimycobacterial activity against Mycobacterium smegmatis ATCC 14468 by agar dilution method", "format": "functional", "how_it_was_run": "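MC² (M. smegmatis) growth inhibition; MIC99 taken as the lowest concentration giving complete inhibition of bacterial growth, in µM.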"}, "[5]": {"system": "Mycobacterium tuberculosis", "test": "Antimycobacterial activity against Mycobacterium tuberculosis ATCC 35801 infected CD1 mouse spleen assessed as viable organisms at 25 mg/kg, ip after 35 days relative to control", "format": "functional", "details": "route intraperitoneal", "how_it_was_run": "as §1"}}}
{"compound": "NNC(=O)c1ccncc1", "note": "[ISONIAZID]", "values": [{"measurement": "MIC99", "setting": "[1]", "value": 0.36, "unit": "µM"}, {"measurement": "IC50", "setting": "[2]", "value": "> 456", "unit": "µM"}, {"measurement": "Log10 cfu", "setting": "[3]", "value": 5.86}, {"measurement": "MIC99", "setting": "[4]", "value": 45.6, "unit": "µM"}, {"measurement": "Log10 cfu", "setting": "[5]", "value": 4.71}]}
